Converted amounts (≈) assume the structure as drawn. The source made the active and inactive calls. The calls are words filed in the database; no cut-off is given here.
How the values were obtained:
[1] = tested on: Staphylococcus aureus; test: Antimicrobial activity against methicillin-resistant Staphylococcus aureus HPV107 by Etest; type: functional
Method in brief: (§1)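 Etest (manufacturer's method) and population analysis: overnight cultures serially diluted and plated on TSA with increasing oxacillin or BPR, CFU counted after 48 h at 37°C. Colonies from subpopulations growing at high oxacillin or BPR were picked, restreaked on antibiotic-free TSA for three passages, then retested by population analysis.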

[2] = tested on: Staphylococcus aureus; test: Antimicrobial activity against methicillin-resistant Staphylococcus aureus HU25 assessed as concentration required for bacterial subpopulation growth; type: functional; method in brief: as §1
[3] = tested on: Staphylococcus aureus; test: Antimicrobial activity against methicillin-resistant Staphylococcus aureus COL by Etest; type: functional; method in brief: as §1
[4] = tested on: Staphylococcus aureus; test: Antimicrobial activity against methicillin-resistant Staphylococcus aureus E2125 by Etest; type: functional; method in brief: as §1
[5] = target: T1, MecA (Staphylococcus aureus, UniProt Q7DHH4); test: Inhibition of methicillin-resistant Staphylococcus aureus COL PBP2a by competitive assay; set-up: species or system Staphylococcus aureus subsp. aureus COL
T1 sequence (Q7DHH4 whole entry): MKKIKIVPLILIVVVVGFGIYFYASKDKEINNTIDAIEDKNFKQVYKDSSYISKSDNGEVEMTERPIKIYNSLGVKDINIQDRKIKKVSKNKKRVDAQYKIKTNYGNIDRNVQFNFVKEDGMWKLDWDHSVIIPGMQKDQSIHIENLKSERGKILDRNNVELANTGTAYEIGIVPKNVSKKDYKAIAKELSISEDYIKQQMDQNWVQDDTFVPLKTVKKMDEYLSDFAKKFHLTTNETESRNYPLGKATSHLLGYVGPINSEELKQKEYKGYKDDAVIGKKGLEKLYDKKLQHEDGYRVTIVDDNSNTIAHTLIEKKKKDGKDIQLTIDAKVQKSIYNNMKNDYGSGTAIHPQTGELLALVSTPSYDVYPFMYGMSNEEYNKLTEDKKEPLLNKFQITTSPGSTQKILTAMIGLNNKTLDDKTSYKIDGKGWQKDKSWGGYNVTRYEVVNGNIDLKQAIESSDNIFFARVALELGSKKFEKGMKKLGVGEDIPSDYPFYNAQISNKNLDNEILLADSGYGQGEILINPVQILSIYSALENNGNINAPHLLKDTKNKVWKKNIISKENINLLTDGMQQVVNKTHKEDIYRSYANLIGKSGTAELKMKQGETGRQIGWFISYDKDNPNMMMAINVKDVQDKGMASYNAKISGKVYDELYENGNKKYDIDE
Method in brief: (§2)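 Purified soluble PBP 2A (mecA expressed in E. coli, 97% pure) at 0.8 µM, preincubated with drug 30 min at 30°C. Then 20 µM Bocillin FL added for 10 min at 37°C, quenched with SDS-PAGE buffer and boiled. Drug range 0.5–20 µM; for IC50, BPR 0.5–200 µM or oxacillin 5–6,000 µM. Curve fitting.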

[6] = tested on: Staphylococcus aureus; test: Antimicrobial activity against methicillin-resistant Staphylococcus aureus BK2529 by Etest; type: functional; method in brief: as §1
[7] = tested on: Staphylococcus aureus; test: Antimicrobial activity against methicillin-resistant Staphylococcus aureus E2125 assessed as concentration required for bacterial subpopulation growth; type: functional; method in brief: as §1
[8] = target: T2, MecA (Staphylococcus aureus) (UniProt Q7DHH4); test: Inhibition of methicillin-resistant Staphylococcus aureus COL PBP2a at 10 uM by competitive assay; conditions: Staphylococcus aureus subsp. aureus COL; method in brief: as §2
T2 sequence (whole entry): T1 sequence (Q7DHH4 whole entry)

[9] = tested on: Staphylococcus aureus; test: Antimicrobial activity against methicillin-resistant Staphylococcus aureus E2125 assessed as concentration required for minimum inhibition of oxacillin-resistant subpopulation growth by Etest; type: functional; method in brief: as §1
[10] = tested on: Staphylococcus aureus; test: Antimicrobial activity against methicillin-resistant Staphylococcus aureus BK2464 assessed as concentration required for bacterial subpopulation growth; type: functional; method in brief: as §1
[11] = tested on: Staphylococcus aureus; test: Antimicrobial activity against vancomycin-intermediate Staphylococcus aureus JH9 obtained from bacteremic patient by Etest; type: functional
Method in brief: (§3)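 Etest and population analysis: overnight cultures plated on TSA with increasing vancomycin, oxacillin or BPR, CFU counted after 48 h at 37°C. For VRSA strains, vancomycin plates also run with constant 1 µg/ml BPR. Vancomycin Etest read after overnight 37°C incubation on TSA with or without 1 µg/ml BPR.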

[12] = target: T2, MecA (Staphylococcus aureus); test: Displacement of benzyl-[14C]penicillin from Staphylococcus aureus PBP2a RU130 mutant at 2500 ug/ml by in vitro competitive assay; conditions: Staphylococcus aureus subsp. aureus COL
Method in brief: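 Membranes from PBP 2 insertional mutant RU130 (Tn551 in transpeptidase domain), late exponential phase, 150 µg protein, preincubated with increasing oxacillin or BPR 10 min at 30°C. Then labelled with 20 µg/ml benzyl[14C]penicillin 10 min at 37°C and stopped with excess unlabelled penicillin in SDS. SDS-PAGE with phosphor screen exposure for 2 weeks.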

[13] = tested on: Staphylococcus aureus; test: Antimicrobial activity against methicillin-resistant Staphylococcus aureus USA300 assessed as concentration required for minimum inhibition of oxacillin-resistant subpopulation growth by Etest; type: functional; method in brief: as §1
[14] = tested on: Staphylococcus aureus; test: Antimicrobial activity against oxacillin-resistant Staphylococcus aureus COLVA harboring Tn1546 transposon by Etest; type: functional; method in brief: as §3
[15] = tested on: Staphylococcus aureus; test: Antimicrobial activity against vancomycin-intermediate Staphylococcus aureus Mu50 by Etest; type: functional; method in brief: as §3
[16] = tested on: Staphylococcus aureus; test: Antimicrobial activity against methicillin-resistant Staphylococcus aureus BK2464 by Etest; type: functional; method in brief: as §1
[17] = tested on: Staphylococcus aureus; test: Antimicrobial activity against vancomycin-resistant Staphylococcus aureus VRS1 by Etest; type: functional; method in brief: as §3
[18] = target: T2, MecA (Staphylococcus aureus); test: Inhibition of methicillin-resistant Staphylococcus aureus 67-O PBP2a by competitive assay
[19] = tested on: Staphylococcus aureus; test: Antimicrobial activity against methicillin-resistant Staphylococcus aureus USA300 by Etest; type: functional; method in brief: as §1
[20] = tested on: Staphylococcus aureus; test: Antimicrobial activity against methicillin-resistant Staphylococcus aureus COL assessed as reduction in viable bacterial titer after 24 hrs in presence of 10 times compound MIC; type: functional
[21] = tested on: Staphylococcus aureus; test: Antimicrobial activity against methicillin-resistant Staphylococcus aureus HDE288 by Etest; type: functional; method in brief: as §1
[22] = tested on: Staphylococcus aureus; test: Antimicrobial activity against methicillin-resistant Staphylococcus aureus HAR22 assessed as concentration required for bacterial subpopulation growth; type: functional; method in brief: as §1
[23] = tested on: Staphylococcus aureus; test: Antimicrobial activity against methicillin-resistant Staphylococcus aureus HAR22 by Etest; type: functional; method in brief: as §1
[24] = tested on: Staphylococcus aureus; test: Antimicrobial activity against methicillin-resistant Staphylococcus aureus BK2529 assessed as concentration required for minimum inhibition of oxacillin-resistant subpopulation growth by Etest; type: functional; method in brief: as §1
[25] = tested on: Staphylococcus aureus; test: Antimicrobial activity against methicillin-resistant Staphylococcus aureus HDE288 assessed as concentration required for minimum inhibition of oxacillin-resistant subpopulation growth by Etest; type: functional; method in brief: as §1
[26] = tested on: Staphylococcus aureus; test: Antimicrobial activity against methicillin-resistant Staphylococcus aureus HAR22 assessed as concentration required for minimum inhibition of oxacillin-resistant subpopulation growth by Etest; type: functional; method in brief: as §1
[27] = tested on: Staphylococcus aureus; test: Bactericidal activity against methicillin-resistant Staphylococcus aureus COL assessed as reduction in viable bacterial titer after 24 hrs at 10 times MIC; type: functional, organism-based
Method in brief: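 Time-kill: exponentially growing COL cultures (OD620 0.2, about 10^8 CFU/ml at zero time) given 10× MIC of drug under aerobic conditions. Untreated control. Aliquots taken at intervals, serially diluted, plated on TSA, colonies counted after 48 h at 37°C.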

[28] = tested on: Staphylococcus aureus; test: Antimicrobial activity against methicillin-resistant Staphylococcus aureus HPV107 assessed as concentration required for minimum inhibition of oxacillin-resistant subpopulation growth by Etest; type: functional; method in brief: as §1
[29] = tested on: Staphylococcus aureus; test: Antimicrobial activity against methicillin-resistant Staphylococcus aureus HDE288 assessed as concentration required for bacterial subpopulation growth; type: functional; method in brief: as §1
[30] = tested on: Staphylococcus aureus; test: Antimicrobial activity against methicillin-resistant Staphylococcus aureus USA300 assessed as concentration required for bacterial subpopulation growth; type: functional; method in brief: as §1
[31] = tested on: Staphylococcus aureus; test: Antimicrobial activity against methicillin-resistant Staphylococcus aureus HAR24 by Etest; type: functional; method in brief: as §1
[32] = tested on: Staphylococcus aureus; test: Antimicrobial activity against methicillin-resistant Staphylococcus aureus BK2529 assessed as concentration required for bacterial subpopulation growth; type: functional; method in brief: as §1
[33] = tested on: Staphylococcus aureus; test: Antimicrobial activity against methicillin-resistant Staphylococcus aureus HU25 by Etest; type: functional; method in brief: as §1
[34] = tested on: Staphylococcus aureus; test: Antimicrobial activity against methicillin-resistant Staphylococcus aureus HPV107 assessed as concentration required for bacterial subpopulation growth; type: functional; method in brief: as §1
[35] = tested on: Staphylococcus aureus; test: Antimicrobial activity against methicillin-resistant Staphylococcus aureus HAR24 assessed as concentration required for bacterial subpopulation growth; type: functional; method in brief: as §1
[36] = tested on: Staphylococcus aureus; test: Antimicrobial activity against methicillin-resistant Staphylococcus aureus HAR24 assessed as concentration required for minimum inhibition of oxacillin-resistant subpopulation growth by Etest; type: functional; method in brief: as §1
[37] = tested on: Staphylococcus aureus; test: Antimicrobial activity against methicillin-resistant Staphylococcus aureus BK2464 assessed as concentration required for minimum inhibition of oxacillin-resistant subpopulation growth by Etest; type: functional; method in brief: as §1

In the case of `Cc1onc(-c2ccccc2)c1C(=O)N[C@@H]1C(=O)N2[C@@H]1SC(C)(C)[C@@H]2C(=O)O` [OXACILLIN], the MIC [1] is reported as 0.8 µg/mL (≈ 1.99 µM), the Activity [2] is reported as 800 µg/mL and the MIC [3] is reported as > 800 µg/mL. The MIC [4] was 6 µg/mL (≈ 14.9 µM), the IC50 [5] was 710 µM and the MIC [6] was 1.5 µg/mL (≈ 3.74 µM). The Activity [7] was 400 µg/mL, the inhibition [8] was 5% and the Activity [9] was 400 µg/mL. For the same molecule, the Activity [10] was 400 µg/mL, the MIC [11] was 3 µg/mL (≈ 7.47 µM) and the Activity [12] was “Active”. For the same molecule, the Activity [13] was 400 µg/mL, the MIC [14] was 800 µg/mL (≈ 1990 µM) and the MIC [15] was > 800 µg/mL. For the same molecule, the MIC [16] was 12.5 µg/mL (≈ 31.1 µM), the MIC [17] was > 800 µg/mL and the Activity [18] was 300 µg/mL. For the same molecule, the MIC [19] was 0.8 µg/mL (≈ 1.99 µM), the fold reduction in CFU [20] was 1000 fold and the MIC [21] was 0.8 µg/mL (≈ 1.99 µM). The Activity [22] was 400 µg/mL, the MIC [23] was 100 µg/mL (≈ 249 µM) and the Activity [24] was 200 µg/mL. For the same molecule, the Activity [25] was 200 µg/mL, the Activity [26] was 800 µg/mL and the Activity [27] was “inactive”. The Activity [28] was 100 µg/mL, the Activity [29] was 400 µg/mL and the Activity [30] was 800 µg/mL. It also gave an MIC [31] of 100 µg/mL (≈ 249 µM), an Activity [32] of 400 µg/mL and an MIC [33] of 400 µg/mL (≈ 996 µM). It also gave an Activity [34] of 400 µg/mL, an Activity [35] of 800 µg/mL and an Activity [36] of 800 µg/mL. For the same molecule, the Activity [37] was 200 µg/mL.
`CN[C@H](CC(C)C)C(=O)N[C@H]1C(=O)N[C@@H](CC(N)=O)C(=O)N[C@H]2C(=O)N[C@H]3C(=O)N[C@H](C(=O)N[C@H](C(=O)O)c4cc(O)cc(O)c4-c4cc3ccc4O)[C@H](O)c3ccc(c(Cl)c3)Oc3cc2cc(c3O[C@@H]2O[C@H](CO)[C@@H](O)[C@H](O)[C@H]2O[C@H]2C[C@](C)(N)[C@H](O)[C@H](C)O2)Oc2ccc(cc2Cl)[C@H]1O` [VANCOMYCIN] was tested, and the MIC [11] was 6 µg/mL (≈ 4.14 µM), the MIC [14] was 800 µg/mL (≈ 552 µM) and the MIC [15] was 6 µg/mL (≈ 4.14 µM). For the same molecule, the MIC [17] was > 800 µg/mL.

Reference: ChEMBL document CHEMBL1275462 (Antimicrob Agents Chemother, 2008)
